Kir21 block – inhibitors of mouse Kir2.1 inward-rectifier potassium channel | Inward rectifier potassium channel 2 (Mus musculus), P35561 | HEK293-Kir2.1, FluxOR thallium flux fluorescence; hits give low values | B-score at 10 µM | 310,000 tested, 0.85% active | AID 1672, 2009;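 active = fluorescence ratio B-score at or below minus 3 SD of library scores, with starting-brightness B-score within 2 SD, cut at about -4.2 in these data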;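 note: channel flux triggered by added potassium and thallium sulfate stimulus; B-score of peak minus minimum fluorescence over baseline after thallium stimulus; more negative B-score means stronger Kir2.1 block with less thallium influx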
Target sequence (P35561 whole entry, looked up): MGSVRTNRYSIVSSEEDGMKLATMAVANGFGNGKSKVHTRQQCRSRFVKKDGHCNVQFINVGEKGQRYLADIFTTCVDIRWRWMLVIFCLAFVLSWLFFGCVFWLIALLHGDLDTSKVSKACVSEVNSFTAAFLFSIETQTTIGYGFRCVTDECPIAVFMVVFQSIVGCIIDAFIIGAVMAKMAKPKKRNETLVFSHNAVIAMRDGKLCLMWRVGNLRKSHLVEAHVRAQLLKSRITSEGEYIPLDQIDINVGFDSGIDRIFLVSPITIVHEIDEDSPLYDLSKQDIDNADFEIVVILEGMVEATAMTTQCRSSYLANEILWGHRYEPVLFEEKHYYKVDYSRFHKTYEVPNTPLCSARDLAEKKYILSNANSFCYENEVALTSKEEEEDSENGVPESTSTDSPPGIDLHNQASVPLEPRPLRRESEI
KCNK3 block – human KCNK3 channel inhibitors, primary screen, CHO cells, FluxOR thallium flux, B-score; Potassium channel subfamily K member 3 (Homo sapiens), O14649; FluxOR fluorescence; hits give low values; B-score at 10 µM; 340,000 tested, 0.84% active; AID 602410, 2012;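 active = B-score under library mean minus 4 SD, starting fluorescence ratio at most library mean plus 5 SD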;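 note: more negative B-score means stronger inhibition of thallium flux through KCNK3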
hERG rescue – hERG rescue from dofetilide block, primary screen, cell-based, CHO-hERG, FluxOR thallium flux, dofetilide IC70; Voltage-gated inwardly rectifying potassium channel KCNH2 (Homo sapiens), Q12809; dofetilide IC70 present; activation (rescue from dofetilide block), less the hit threshold, % at 10 µM; 310,000 tested, 0.51% active;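 active = activation above the mean of controls blocked by dofetilide plus 5 SD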;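 note: thallium influx through hERG after potassium depolarization seen as dye fluorescence rise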
KCNQ1 inh – inhibitors of human KCNQ1 channel, primary screen, cell-based, thallium flux, high-throughput. CHO-K1 KCNQ1, FluxOR thallium flux fluorescence; hits give high values. B-score at 10 µM. 310,000 tested, 1.3% active. Potassium voltage-gated channel subfamily KQT member 1 (Homo sapiens), P51787;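 active = compounds whose thallium flux B-score, printed positive for inhibition, exceeds three library SD while starting fluorescence stays within three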;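 note: channel opened by potassium depolarization with thallium stimulus after 20 min compound exposure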
KCNK9 block – KCNK9 potassium channel inhibitors, primary screen, HEK293 cells, thallium flux | FluxOR thallium flux fluorescence; hits give low values | B-score at 10 µM | Potassium channel subfamily K member 9 (Homo sapiens), Q9NPC2 | 310,000 tested, 1.2% active;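 active = ratio B-score over 3 SD below the library mean, with starting fluorescence within 5 SD of its mean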;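 note: negative B-score means less thallium flux so channel inhibition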
KCNQ1 pot – potentiators or activators of KCNQ1 channel, primary screen, cell-based, thallium flux, high-throughput | CHO-K1 KCNQ1, thallium flux FluxOR fluorescence; hits give high values | B-score at 10 µM | 310,000 tested, 0.35% active | AID 2648, 2010;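 active = fluorescence ratio B-score, a plate-corrected score, at least three library SD, with initial intensity B-score within 5 SD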
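Assay system: CHO-K1 cells stably expressing KCNQ1; Medium: assay buffer with matched DMSO; Also added: K+/Tl+ depolarizing stimulus; Dosing: single dose; Timing: dye 90 min, compound 20 min, room temperature; Measured by: kinetic FluxOR thallium fluorescence, 10-s 1-Hz baseline, 110-s post-stimulus read; Read-out: peak-minus-minimum fluorescence over initial fluorescence, negative-control normalized, B-scored.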
KCNK3 confirm – retest of human KCNK3 channel inhibitors, confirmation, CHO cells, FluxOR thallium flux, triplicate | shares compounds with KCNK3 block | FluxOR fluorescence; 0% buffer, 100% carvedilol maximal block | ratio percent of control, % at 10 µM | 2,400 tested, 99% active | AID 651638, 2012;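 active = ratio percent of control, averaged over triplicates, above buffer control mean plus 5 SD, cut at about 64% in these data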;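 note: ratio is the fluorescence rise from min to max over baseline after thallium stimulus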
KCNK3 uninduced – thallium flux inhibition in non-induced cells, primary screen, counter-screen for KCNK3 inhibitor project, cell-based, non-induced KCNK3 line, FluxOR thallium, triplicate; non-induced KCNK3 parental cells; hits give low values; AID 651747, 2012; shares compounds with KCNK3 block; 2,400 tested, 40% active; thallium flux ratio (lower = more inhibition) at 10 µM;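 active = thallium flux ratio, averaged over three wells, more than 5 SD below the buffer control mean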;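 note: host cells are CHO cells without KCNK3 induction; ratio is peak minus trough fluorescence over baseline then normalized to buffer controls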
* = called active by the depositor; i = inactive; x = no result shown. Rows were chosen to be rich in hits. Some 3.7% of all compounds tested hit in one or more screens of this group.

SMILES	Kir21 block	KCNK3 block	hERG rescue	KCNQ1 inh	KCNK9 block	KCNQ1 pot	KCNK3 confirm	KCNK3 uninduced
CCOc1ccccc1C(=O)NCC(=O)OCCOc1cccc(Cl)c1	1.52	-10.1*	-15.1	i	i	i	99.7*	i
COC(=O)COc1ccc(S(=O)(=O)Nc2ccc3c(c2)OCO3)cc1Cl	-1.23	-9.75*	-17.7	i	i	i	97.7*	i
CC(=O)c1cccc(N(CC(=O)Nc2ccc(S(=O)(=O)N3CCCC3)cc2)S(C)(=O)=O)c1	-0.07	-9.55*	-6.3	i	i	i	0.0	i
COCCOC(=O)C1=C(C)N=C2SCCC(=O)N2C1c1cccc(Br)c1 (stereo unspecified)	-1.99	-9.26*	-14.5	i	i	i	111.7*	i
CCOC(=O)C1(C)NC(c2cccs2)C2C(=O)N(c3ccc(C)cc3)C(=O)C21 (stereo unspecified)	1.15	i	-0.7	i	i	i	x	x
COc1cc(C(=O)Nc2ccccc2N2CCCCC2)cc(OC)c1OC	0.16	-10.2*	-12.5	i	i	i	126.0*	0.117*
N#Cc1ccc(/C=C\c2nccc3c2[nH]c2ccccc23)cc1	-0.39	-9.95*	-14.3	i	i	i	116.3*	0.158*
CC(C)c1csc(CN2CCN(CCc3ccccc3)C(CCO)C2)n1 (stereo unspecified)	-0.67	i	-7.9	i	i	i	x	x
O=S(=O)(NCc1cccs1)c1ccc(Br)cc1	-1.27	i	-7.0	i	i	i	x	x
CN(C)S(=O)(=O)c1cccc2nsnc12	0.21	i	-0.6	i	i	i	x	x
O=C(Nc1ccc(Cl)cn1)c1ccc2ccccc2n1	0	-8.74*	-6.5	i	i	i	93.3*	i
COc1ccc(C(=O)NCCc2cc3c(OC)ccc(OC)c3[nH]c2=O)cc1OC	0.01	i	-14.1	i	i	i	x	x
Cc1ccccc1C(=O)N1CCN(S(=O)(=O)c2ccccc2)CC1	0	i	-12.0	i	i	i	x	x
CC(C)c1ccc(S(=O)(=O)Nc2ccc3c(c2)OCO3)cc1	x	-11.4*	x	x	x	x	122.0*	i
COc1ccc(NC(=O)CCCn2nc(C)c3c(C)n(-c4ccccc4)nc3c2=O)cc1	0.19	i	-8.4	i	i	i	x	x
Cc1cccc(NC(=O)COc2ccc(-c3nn(C)c(=O)c4ccccc34)cc2)c1	0.28	-11.8*	-7.3	6*	i	i	100.3*	i
N#Cc1ccccc1OCc1cccc(S(=O)(=O)N2CCOCC2)c1	x	i	x	x	x	x	x	x
Cc1ccc(C(=O)CC2(O)C(=O)N(C)c3ccc(Br)cc32)c(C)c1 (stereo unspecified)	-2.35	-9.56*	0.6	i	i	i	93.0*	i
COc1ccc(OC)c(C(=O)c2ccc(C(=O)Nc3ccc(NC(C)=O)cc3)cc2)c1	1.83	i	-6.5	i	i	i	x	x
Cc1cc(-c2nn(-c3ccccc3F)cc2CN2CCC(O)CC2)c(C)s1	-1.04	i	-10.2	i	i	i	x	x
Cc1ccc(-c2cc(-c3ccc(F)cc3)c(C#N)c(N)n2)o1	-2.17	i	-11.8	i	i	i	x	x
CC(C)C1COC(c2cccc3ccccc23)=N1 (stereo unspecified)	-0.65	i	-5.6	i	i	i	x	x
O=C(Nc1ccccc1N1CCCCC1)c1cccc(OC(F)F)c1	-0.22	-10.2*	-7.9	i	i	i	116.7*	0.15*
COc1ccc(Br)cc1CNC(=O)CN1C(=O)C(c2ccccc2)Oc2cccnc21 (stereo unspecified)	-0.55	-10.3*	-9.5	i	i	i	95.0*	i
O=S(=O)(c1ccccc1)N1CCN(c2ccnc3cc(Cl)ccc23)CC1	-0.16	-9.25*	-16.1	i	i	i	98.0*	i
SMILES	Kir21 block	KCNK3 block	hERG rescue	KCNQ1 inh	KCNK9 block	KCNQ1 pot	KCNK3 confirm	KCNK3 uninduced
Cc1ccc(N2C(=O)c3ccccc3C2C(=O)c2ccc(O)cc2O)cc1 (stereo unspecified)	0.92	i	-2.1	i	i	i	x	x
COc1ccc(C(=O)COC(=O)CCn2nnc(-c3cccs3)n2)cc1	0.38	i	-12.2	i	i	i	x	x
CCCCc1ccc(NC(=S)NCCc2ccc(S(N)(=O)=O)cc2)cc1	0.09	i	-9.5	i	i	i	x	x
CCOC(=O)Cn1c(=N)n(CCOc2cccc(C)c2)c2ccccc21	x	i	x	x	x	x	x	x
CC(=O)CC(=O)Nc1ncccn1	-0.61	i	-1.2	i	i	i	x	x
CCOc1ccc(OCCOCCOc2c(Cl)cccc2Cl)cc1	0.95	i	-13.4	i	i	i	x	x
O=C(NCCOCCNC(=O)OCc1ccccc1)OCc1ccccc1	-0.34	i	-21.8	i	i	i	x	x
CN1CCN(CCCNC(=O)c2ccc(/C=C3/Sc4ccccc4N(Cc4cccc(Cl)c4)C3=O)cc2)CC1	1.12	-9.42*	-19.9	11*	-7.15*	i	117.7*	i
CCc1cccc(NC2c3ccccc3C(=O)N2c2cccnc2)c1 (stereo unspecified)	-1.38	-10.6*	-13.3	i	i	i	100.3*	i
c1csc(C(c2nnnn2C2CCCCC2)N2CCCC3(CCCCC3)C2)c1 (stereo unspecified)	0.16	i	-12.8	i	i	i	x	x
CCC1(CC)Cc2ccccc2C(=O)N1	0.47	i	-2.8	i	i	i	x	x
Cc1ccccc1NC1c2ccccc2C(=O)N1Cc1ccco1 (stereo unspecified)	2.74	-10.2*	-12.7	i	i	i	118.7*	0.149*

High-throughput results deposited in PubChem by Johns Hopkins Ion Channel Center.
